The record followed here is ChEMBL document CHEMBL4041524, “Synthesis and Characterization of a Novel γ-Aminobutyric Acid Type A (GABAA) Receptor Ligand That Combines Outstanding Metabolic Stability, Pharmacokinetics, and Anxiolytic Efficacy” (J Med Chem, 2016).

pEC50: −log10 of the molar value. The source made the active and inactive calls. No cut-off for these calls is given here.

Data set [1] has as its system Mus musculus. The experiment in a line: Toxicity in Swiss mouse assessed as change in motor coordination by measuring number of falls from the rotating rod at 30 mg/kg, ip administered 30 mins prior to testing measured for 2 mins by rotarod test relative to control. Conditions: in vivo. The class given is organism-based. In short, it runs like this: (§1)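 The same mice used for marble burying were placed on a rotarod at 4 r.p.m. for 2 min. No fall was scored success, one fall partial, and two falls failure.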

For data set [2], the system named is Liver. The experiment in a line: Metabolic stability in human liver microsomes assessed as compound remaining at 4 uM measured after 30 mins in presence of NADPH by LC-MS/MS analysis. As to conditions: 0.5 h. The class given is ADME, microsome. In short, it runs like this: (§2)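 Human, mouse or rat liver microsomes were incubated with compound at 4 μM final for 30 min at 37 °C (n = 1). Percent of parent remaining was quantified by LC-MS/MS.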
A general note: Liver microsomes are vesicles of endoplasmic reticulum, rich in cytochrome P450 enzymes.

Data set [3] has as its system Liver. Put plainly: Metabolic stability in rat liver microsomes assessed as compound remaining at 4 uM measured after 30 mins in presence of NADPH by LC-MS/MS analysis. The data set is classed as ADME, microsome. As to conditions: 0.5 h. Put shortly:
as §2

Data set [4] has as its system Liver. Put plainly: Metabolic stability in mouse liver microsomes assessed as compound remaining at 4 uM measured after 30 mins in presence of NADPH by LC-MS/MS analysis. The data set is classed as ADME, microsome. As to conditions: 0.5 h. Put shortly: as §2
The subject of data set [5] is Mus musculus. Put plainly: Toxicity in Swiss mouse assessed as change in motor coordination by measuring number of falls from the rotating rod at 10 mg/kg, ip administered 30 mins prior to testing measured for 2 mins by rotarod test relative to control. The class given is organism-based. Conditions: in vivo. In short, it runs like this: as §1
In general terms: In the rotarod test animals must keep their balance on a rotating rod.

In data set [6] the target is T1, GABA-A receptor; alpha-3/beta-3/gamma-2 (Homo sapiens, UniProt P18507+P28472+P34903).
T1 sequence (P18507 whole entry): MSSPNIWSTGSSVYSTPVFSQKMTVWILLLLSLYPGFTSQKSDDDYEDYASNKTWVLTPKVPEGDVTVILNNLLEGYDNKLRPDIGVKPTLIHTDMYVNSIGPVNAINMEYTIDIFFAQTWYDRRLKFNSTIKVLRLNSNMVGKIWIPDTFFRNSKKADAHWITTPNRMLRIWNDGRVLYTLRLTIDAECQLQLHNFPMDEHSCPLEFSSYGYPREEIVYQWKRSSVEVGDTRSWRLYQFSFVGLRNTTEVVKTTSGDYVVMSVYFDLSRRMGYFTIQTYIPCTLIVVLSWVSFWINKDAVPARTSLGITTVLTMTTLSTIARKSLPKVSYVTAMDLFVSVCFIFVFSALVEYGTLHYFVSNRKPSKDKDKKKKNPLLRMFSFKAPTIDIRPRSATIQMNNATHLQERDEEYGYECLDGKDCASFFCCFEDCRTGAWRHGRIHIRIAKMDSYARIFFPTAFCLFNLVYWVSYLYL
T1 sequence (P28472 whole entry): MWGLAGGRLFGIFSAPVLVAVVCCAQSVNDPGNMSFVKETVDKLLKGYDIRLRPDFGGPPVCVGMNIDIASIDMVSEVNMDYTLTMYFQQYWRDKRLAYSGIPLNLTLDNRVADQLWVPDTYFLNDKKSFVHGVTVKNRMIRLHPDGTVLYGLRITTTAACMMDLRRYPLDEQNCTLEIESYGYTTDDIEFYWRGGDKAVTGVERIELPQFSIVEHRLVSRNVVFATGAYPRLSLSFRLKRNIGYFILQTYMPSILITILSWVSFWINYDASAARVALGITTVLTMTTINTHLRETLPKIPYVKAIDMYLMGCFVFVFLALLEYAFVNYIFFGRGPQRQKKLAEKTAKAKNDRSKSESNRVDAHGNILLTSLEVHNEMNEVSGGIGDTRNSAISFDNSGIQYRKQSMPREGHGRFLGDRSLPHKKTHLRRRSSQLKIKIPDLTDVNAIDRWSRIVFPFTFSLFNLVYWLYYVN
T1 sequence (P34903 whole entry): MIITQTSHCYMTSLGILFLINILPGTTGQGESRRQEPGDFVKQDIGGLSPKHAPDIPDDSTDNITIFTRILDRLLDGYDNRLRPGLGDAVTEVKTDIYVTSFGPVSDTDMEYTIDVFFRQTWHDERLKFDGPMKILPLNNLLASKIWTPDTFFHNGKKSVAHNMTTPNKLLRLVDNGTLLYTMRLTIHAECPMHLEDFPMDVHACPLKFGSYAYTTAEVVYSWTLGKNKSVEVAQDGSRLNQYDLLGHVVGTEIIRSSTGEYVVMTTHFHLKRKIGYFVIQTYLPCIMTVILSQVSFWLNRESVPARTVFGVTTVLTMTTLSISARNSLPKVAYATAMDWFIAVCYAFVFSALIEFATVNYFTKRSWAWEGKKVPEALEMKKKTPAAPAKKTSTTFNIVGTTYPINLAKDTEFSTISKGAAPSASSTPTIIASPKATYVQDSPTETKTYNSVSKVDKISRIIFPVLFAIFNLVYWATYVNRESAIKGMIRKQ
The experiment in a line: Binding affinity to human GABAA alpha3beta3gamma2 receptor expressed in HEK293 cells assessed as GABA-induced membrane potential change preincubated for 3 mins followed by addition of GABA measured after 3 mins by FLIPR assay. The data set is classed as cell-based. Put shortly:
(§3)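 Stably transfected HEK293T cells expressing α1β3γ2 (n = 2) or α3β3γ2 (n = 1) GABAARs. Membrane potential was read as fluorescence changes on a FLIPR Tetra, and EC50 was derived.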

The target in data set [7] is T2, GABA-A receptor; alpha-1/beta-3/gamma-2 (Homo sapiens, UniProt P14867+P18507+P28472).
T2 sequence (P14867 whole entry): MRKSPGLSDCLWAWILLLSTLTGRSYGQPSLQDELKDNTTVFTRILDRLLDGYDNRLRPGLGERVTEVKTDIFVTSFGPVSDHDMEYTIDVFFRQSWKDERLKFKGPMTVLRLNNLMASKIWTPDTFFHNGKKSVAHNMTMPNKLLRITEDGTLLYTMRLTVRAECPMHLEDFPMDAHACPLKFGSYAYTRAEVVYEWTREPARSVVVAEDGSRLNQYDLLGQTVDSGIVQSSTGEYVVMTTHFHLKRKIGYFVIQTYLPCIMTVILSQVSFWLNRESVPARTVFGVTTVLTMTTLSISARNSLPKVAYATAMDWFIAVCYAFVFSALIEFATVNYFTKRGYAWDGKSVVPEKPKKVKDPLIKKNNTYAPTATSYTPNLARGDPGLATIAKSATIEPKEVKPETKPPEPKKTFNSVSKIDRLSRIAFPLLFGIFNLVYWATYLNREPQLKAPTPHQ
T2 sequence (P18507 whole entry): T1 sequence (P18507 whole entry)
T2 sequence (P28472 whole entry): T1 sequence (P28472 whole entry)
Put plainly: Binding affinity to human GABAA alpha1beta3gamma2 receptor expressed in HEK293 cells assessed as GABA-induced membrane potential change preincubated for 3 mins followed by addition of GABA measured after 3 mins by FLIPR assay. The data set is classed as cell-based. Put shortly: as §3

The nature of data set [8]: Cytotoxicity against HEK293T cells assessed as viable cells measured after 18 hrs by CellTiter-Glo assay. The data set is classed as cell-based, HEK-293T. As to conditions: human, read-out: LD50. Put shortly: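 HEK293T cells were exposed to compound for 18 h (n = 4). Viable cells were quantified with CellTiter-Glo, and LD50 was derived.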
A general note: ATP-based viability assays read luminescence as a measure of living cells.

The subject of data set [9] is Mus musculus. The experiment in a line: Anxiolytic-like activity in Swiss Webster mouse marble burying model of anxiety assessed as suppression of marble burying activity at 30 mg/kg, ip administered 30 mins prior to test relative to vehicle-control. The data set is classed as functional, organism-based. In short, it runs like this: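 Male NIH Swiss Webster mice (n = 10) received vehicle or compound at 10 or 30 mg/kg i.p. 30 min before marble burying testing. Sedation-like behaviour was noted by observation. Analysis was ANOVA with Dunnett's test vs vehicle.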

A short description of data set [10]: Total plasma concentration in Sprague-Dawley rat at 10 mg/kg, po measured after 120 mins by LC-MS/MS analysis. The class given is ADME, organism-based. Put shortly: (§4)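 Sprague-Dawley rats (n = 3 per time point) were given 10 mg/kg p.o. Total plasma concentrations were taken at 15, 30, 60 and 120 min. Brain levels of the dosed ligand and of the carboxylic acid metabolite were taken at 60 or 120 min.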

A short description of data set [11]: Total plasma concentration in Sprague-Dawley rat at 10 mg/kg, po measured after 30 mins by LC-MS/MS analysis. The class given is ADME, organism-based. Put shortly: as §4
A further data set deals with Brain. Put plainly: Drug metabolism in Sprague-Dawley rat brain assessed as (E)-8-ethynyl-6-(pyridin-2-yl)-4H-benzo[f]imidazo[1,5-a][1,4]diazepine-3-carboxylic acid formation at 10 mg/kg, po measured after 120 mins by LC-MS/MS analysis. Conditions: in vivo, 2 h. The data set is classed as ADME, organism-based. In short, it runs like this:
as §4

Data set [12] can be described thus: Drug uptake in Sprague-Dawley rat brain at 10 mg/kg, po measured after 120 mins by LC-MS/MS analysis. The class given is ADME, organism-based. As to conditions: read-out: Drug uptake. In short, it runs like this: as §4
Data set [13] can be described thus: Total plasma concentration in Sprague-Dawley rat at 10 mg/kg, po measured after 60 mins by LC-MS/MS analysis. The data set is classed as ADME, organism-based. Put shortly:
as §4

A short description of data set [14]: Total plasma concentration in Sprague-Dawley rat at 10 mg/kg, po measured after 15 mins by LC-MS/MS analysis. The data set is classed as ADME, organism-based. Put shortly: as §4

The term pEC50 denotes the EC50 on a negative log10 scale, so that one unit is a factor of ten.

On to `C#Cc1ccc2c(c1)C(c1ccccc1)=NCc1c(C(=O)OCC)ncn1-2`, for which, in the data set with Mus musculus [1], the Activity entry was “Toxic”. Also, the Stability stood at 35% with Liver [2], 36% with Liver [3] and 6.3% with Liver [4].
`C#Cc1ccc2c(c1)C(c1ccccc1)=NCc1c(-c3cnco3)ncn1-2`: the Activity result in the data set on Mus musculus [5] and in the data set on Mus musculus [1] was “Toxic” throughout. Besides, the figures for the pEC50 in data set [6] and in data set [7] were 6.49 and below 4.70, respectively. Besides, the CC50 at 18 h in data set [8] was found to be 66.8 µM. The Stability in the data set on Liver [2] is 74%; in the data set on Liver [3] it was 72%; in the data set with Liver [4], 73%. For the same molecule, the outcome with Mus musculus [9] was Active.
In the case of `C#Cc1ccc2c(c1)C(c1ccccc1F)=NCc1c(-c3cnco3)ncn1-2`, the Activity result in the data set on Mus musculus [5] is given as “Non-Toxic”; with Mus musculus [1], “Toxic”. Moreover, the negative-log EC50 (pEC50) in data set [6] is 7.96; in [7], below 4.70. In data set [8], the CC50 at 18 h is 61.5 µM. The Stability is recorded as 78% in the data set on Liver [2], 68% with Liver [3] and 78% in the data set on Liver [4]. Also, the outcome with Mus musculus [9] was Active.
For `C#Cc1ccc2c(c1)C(c1ccccn1)=NCc1c(C(=O)O)ncn1-2`, the concentration at 2 h in data set [10] is 37.5 nM; in data set [12] it was below 12.2 nM. For the same molecule, the results for the pEC50 in data set [6] and in data set [7] were 6.33 and below 4.70, respectively. The concentration at 0.5 h in [11] is 293 nM. Moreover, the Drug metabolism in the data set on Brain was below 12.2 nM. Further, the Activity result in the data set on Mus musculus [1] is listed as “Toxic”. For the same molecule, the Stability in the data set on Liver [2] is on record as 96%; with Liver [3] it was 99%; in the data set with Liver [4], 93%. Also, the concentration at 1 h in data set [13] is 161 nM. For the same molecule, the concentration at 0.25 h in data set [14] is 248 nM.
In the case of `[2H]C([2H])(C)OC(=O)c1ncn2c1CN=C(c1ccccn1)c1cc(C#C)ccc1-2`, the concentration at 2 h in data set [10] and in [12] was below 12.2 nM in each case. In addition, the concentration at 0.5 h in [11] was below 12.2 nM. Besides, the Drug metabolism with Brain is below 12.2 nM. Also, the Activity result with Mus musculus [1] is given as “Toxic”. Further, the values for the Stability with Liver [2], with Liver [3] and in the data set on Liver [4] were 95%, 77% and 63%, respectively. The molecule further registered a concentration at 1 h in data set [13] below 12.2 nM. For the same molecule, the concentration at 0.25 h in [14] is below 12.2 nM.
Regarding `C#Cc1ccc2c(c1)C(c1ccccn1)=NCc1c(-c3nc(C)no3)ncn1-2`, the values for the Activity entry in the data set with Mus musculus [5] and with Mus musculus [1] were “Non-Toxic” and “Toxic”, respectively. The values for the pEC50 in [6] and in [7] were 5.29 and below 4.70, respectively. In addition, in data set [8], the CC50 at 18 h was above 100 µM. For the same molecule, the results for the Stability in the data set with Liver [2], with Liver [3] and in the data set with Liver [4] were 81%, 93% and 85%, respectively. For the same molecule, the result with Mus musculus [9] was Active.
As for `C#Cc1ccc2c(c1)C(c1ccccc1F)=NCc1c(C(=O)OCC)ncn1-2`, the results for the pEC50 in [6] and in data set [7] were 7.54 and below 4.70, respectively. The Activity entry in the data set on Mus musculus [1] is listed as “Toxic”. The results for the Stability in the data set with Liver [2], in the data set on Liver [3] and in the data set with Liver [4] were 6.1%, 0.5% and 6.1%, respectively.
